According to ChEMBL document CHEMBL4765307, “Design, synthesis and biological activity of novel 2,3,4,5-tetra-substituted thiophene derivatives as PI3Kα inhibitors with potent antitumor activity” (Eur J Med Chem, 2020):

What was measured:
[1] = biological target: PI3-kinase p110-alpha/p85-alpha (Homo sapiens, UniProt P42336); assay: Inhibition of His-tagged human full length PI3Kalpha coexpressed with p85 alpha in baculovirus expression system using PIP2 peptide as substrate incubated for 1 hr in presence ATP by Kinase-Glo assay
[2] = biological target: Serine/threonine-protein kinase mTOR (Homo sapiens, UniProt P42345); assay: Inhibition of N-terminal FLAG-tagged human recombinant mTOR (1362 to end residues) using ULight-4E-BP1 (Thr37/46) peptide as substrate incubated for 1 hr in presence of ATP by Lance Ultra assay
Procedure, shortened: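 ULight-4E-BP1 (Thr37/46) peptide with 13 µM ATP; 1 h at room temperature. Stopped with EDTA quench buffer plus Eu-anti-phospho-4E-BP1, 15 min shake and 60 min equilibration, TR-FRET read. IC50 from inhibition curves; average of at least two runs.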

U-87 MG = assay: Antiproliferative activity against human U87MG cells harboring PTEN deletion assessed as reduction in cell viability after 3 days by CellTiter-Glo luminescence assay; type: functional, cell-based, U-87MG ATCC; conditions: 72 h
Procedure, shortened: (§1)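 ATCC lines, 10% FBS: T47D, H1975, H460 in RPMI1640; U87MG in DMEM; A549 in F12K. Seeded 3×10^3 per well the day before, exposed to 3-fold serial dilutions or DMSO for 3 days at 37 °C, 5% CO2; CellTiter-Glo luminescence.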

NCI-H460 = assay: Antiproliferative activity against human NCI-H460 cells harboring PIK3CA mutation assessed as reduction in cell viability after 3 days by CellTiter-Glo luminescence assay; type: functional, cell-based; conditions: NCI-H460, 72 h; procedure, shortened: as §1
A549 = assay: Antiproliferative activity against human A549 cells assessed as reduction in cell viability after 3 days by CellTiter-Glo luminescence assay; type: functional, cell-based; conditions: A549, 72 h; procedure, shortened: as §1
[3] = Apparent permeability across apical to basolateral side in human Caco2 cells at 2 uM incubated for 2 hrs by LC-MS/MS analysis; type: ADME, cell-based; conditions: Caco-2
Procedure, shortened: (§2)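 Caco-2 monolayers grown 21–28 days; compound 2 µM both directions in duplicate, DMSO <1%; 2 h at 37 °C, 5% CO2 without shaking. Donor and receiver levels by LC/MS/MS; integrity by lucifer yellow. Papp = (dCr/dt)×Vr/(A×C0); efflux ratio = Papp(B-A)/Papp(A-B).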

[4] = Efflux ratio of permeability from basolateral to apical over apical to basolateral side in human Caco2 cells at 2 uM incubated for 2 hrs by LC-MS/MS analysis; type: ADME, cell-based; conditions: Caco-2; procedure, shortened: as §2
[5] = Half life in rat liver microsomes at 1 uM by LC-MS/MS analysis; type: ADME, Microsome
Procedure, shortened: (§3)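 Compound 1 µM with human or rat microsomes 0.5 mg/mL, preincubated 10 min at 37 °C in 100 mM potassium phosphate pH 7.4, 10 mM MgCl2; started with NADPH, sampled 0–60 min, quenched with cold acetonitrile, LC–MS/MS. A parallel no-NADPH control was run.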

[6] = Clearance in rat liver microsomes at 1 uM measured after 60 mins by LC-MS/MS analysis; type: ADME, Microsome; conditions: read-out: CLH; procedure, shortened: as §3
CYP1A2 = biological target: T1, CYP1A2 (Homo sapiens, UniProt P05177); assay: Inhibition of CYP1A2 in human liver microsomes using phenacetin as substrate at 10 uM preincubated for 10 mins followed by incubation with NADPH for 10 mins by LC- MS/MS analysis; type: ADME; conditions: probe phenacetin, time 20 min
T1 sequence (P05177 whole entry): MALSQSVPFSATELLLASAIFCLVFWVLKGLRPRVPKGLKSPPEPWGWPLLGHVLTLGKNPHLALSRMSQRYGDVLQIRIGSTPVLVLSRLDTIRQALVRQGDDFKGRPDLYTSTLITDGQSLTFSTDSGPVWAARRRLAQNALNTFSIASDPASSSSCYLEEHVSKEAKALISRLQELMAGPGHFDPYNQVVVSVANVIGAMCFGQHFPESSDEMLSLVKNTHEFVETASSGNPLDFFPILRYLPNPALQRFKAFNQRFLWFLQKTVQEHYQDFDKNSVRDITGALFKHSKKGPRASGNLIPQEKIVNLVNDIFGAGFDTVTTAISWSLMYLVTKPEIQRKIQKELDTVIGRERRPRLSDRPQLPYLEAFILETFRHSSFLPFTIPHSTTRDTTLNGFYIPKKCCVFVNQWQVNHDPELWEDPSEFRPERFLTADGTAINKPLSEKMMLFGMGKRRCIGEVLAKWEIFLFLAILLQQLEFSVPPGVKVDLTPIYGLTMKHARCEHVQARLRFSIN
Procedure, shortened: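 Human liver microsomes 0.25 mg/mL with probe substrate (CYP1A2 10 µM phenacetin; CYP2D6 5 µM dextromethorphan; CYP3A4 2 µM midazolam), test compound 10 µM; 10 min preincubation at 37 °C, NADPH added (final 10 mM), 10 min at 37 °C; stopped with cold acetonitrile containing internal standards; LC-MS/MS.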

[7] = Half life in Sprague-Dawley rat at 5 mg/kg, iv measured after 24 hrs by LC-MS/MS analysis; type: ADME, organism-based; conditions: in vivo
Procedure, shortened: (§4)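 Male SD rats (n=6), single 5 mg/kg intravenous dose; heparinised blood at 0.083–24 h, centrifuged at 4 °C; plasma quantified by LC–MS/MS; noncompartmental parameters.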

[8] = Cmax in Sprague-Dawley rat at 5 mg/kg, iv measured after 24 hrs by LC-MS/MS analysis; type: ADME, organism-based; set-up: route intravenous, dose 5 mg/kg, time 24 hrs; conditions: in vivo; procedure, shortened: as §4
[9] = Clearance in human liver microsomes at 1 uM measured after 60 mins by LC-MS/MS analysis; type: ADME, Microsome; conditions: read-out: CLH; procedure, shortened: as §3
[10] = Half life in human liver microsomes at 1 uM by LC-MS/MS analysis; type: ADME, Microsome; procedure, shortened: as §3
[11] = biological target: Phosphatidylinositol 4,5-bisphosphate 3-kinase catalytic subunit alpha isoform (Homo sapiens) (UniProt P42336); assay: Inhibition of PI3Kalpha in human T47D cells assessed as inhibition of insulin-stimulated Akt phosphorylation at Ser473 residue at 3 uM preincubated for 2 hrs followed by incubation with insulin for 2 hrs by western blot analysis relative to control; type: cell-based; conditions: time 4.0 hrs
Procedure, shortened: (§5)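 T47D cells given compound at 37 °C for 2 h, then stimulated with 1 µg/mL insulin for 2 h; lysed in RIPA with protease/phosphatase inhibitors and 1 mM PMSF; BCA-normalised SDS-PAGE, PVDF blot probed overnight at 4 °C for total Akt and pAkt Ser473, infrared secondary detection.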

[12] = biological target: Phosphatidylinositol 4,5-bisphosphate 3-kinase catalytic subunit alpha isoform (Homo sapiens) (UniProt P42336); assay: Inhibition of PI3Kalpha in human T47D cells assessed as inhibition of insulin-stimulated Akt phosphorylation at Ser473 residue at 1 uM preincubated for 2 hrs followed by incubation with insulin for 2 hrs by western blot analysis relative to control; type: cell-based; conditions: time 4.0 hrs; procedure, shortened: as §5
[13] = Metabolic stability in human liver microsomes assessed as parent compound remaining at 1 uM preincubated for 10 mins followed by incubation in phosphate buffer at pH 7.4 for 60 mins by LC-MS/MS analysis; type: ADME, Microsome; conditions: time 70 min, read-out: Stabilty; procedure, shortened: as §3
[14] = biological target: Voltage-gated inwardly rectifying potassium channel KCNH2 (Homo sapiens, UniProt Q12809); assay: Inhibition of human ERG expressed in CHO cells assessed as inhibition of channel tail current at holding potential of -80 mV by Qpatch assay; type: cell-based
Procedure, shortened: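 CHO cells stably expressing hERG, QPatch in single-hole mode at room temperature, held at […]; each concentration superfused to steady-state block (three superimposable traces), washout between concentrations; cisapride as quality control.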

Phosphatidylinositol 4,5-bisphosphate 3-kinase catalytic subunit alpha isoform (Homo sapiens), sequence (P42336 whole entry, canonical isoform): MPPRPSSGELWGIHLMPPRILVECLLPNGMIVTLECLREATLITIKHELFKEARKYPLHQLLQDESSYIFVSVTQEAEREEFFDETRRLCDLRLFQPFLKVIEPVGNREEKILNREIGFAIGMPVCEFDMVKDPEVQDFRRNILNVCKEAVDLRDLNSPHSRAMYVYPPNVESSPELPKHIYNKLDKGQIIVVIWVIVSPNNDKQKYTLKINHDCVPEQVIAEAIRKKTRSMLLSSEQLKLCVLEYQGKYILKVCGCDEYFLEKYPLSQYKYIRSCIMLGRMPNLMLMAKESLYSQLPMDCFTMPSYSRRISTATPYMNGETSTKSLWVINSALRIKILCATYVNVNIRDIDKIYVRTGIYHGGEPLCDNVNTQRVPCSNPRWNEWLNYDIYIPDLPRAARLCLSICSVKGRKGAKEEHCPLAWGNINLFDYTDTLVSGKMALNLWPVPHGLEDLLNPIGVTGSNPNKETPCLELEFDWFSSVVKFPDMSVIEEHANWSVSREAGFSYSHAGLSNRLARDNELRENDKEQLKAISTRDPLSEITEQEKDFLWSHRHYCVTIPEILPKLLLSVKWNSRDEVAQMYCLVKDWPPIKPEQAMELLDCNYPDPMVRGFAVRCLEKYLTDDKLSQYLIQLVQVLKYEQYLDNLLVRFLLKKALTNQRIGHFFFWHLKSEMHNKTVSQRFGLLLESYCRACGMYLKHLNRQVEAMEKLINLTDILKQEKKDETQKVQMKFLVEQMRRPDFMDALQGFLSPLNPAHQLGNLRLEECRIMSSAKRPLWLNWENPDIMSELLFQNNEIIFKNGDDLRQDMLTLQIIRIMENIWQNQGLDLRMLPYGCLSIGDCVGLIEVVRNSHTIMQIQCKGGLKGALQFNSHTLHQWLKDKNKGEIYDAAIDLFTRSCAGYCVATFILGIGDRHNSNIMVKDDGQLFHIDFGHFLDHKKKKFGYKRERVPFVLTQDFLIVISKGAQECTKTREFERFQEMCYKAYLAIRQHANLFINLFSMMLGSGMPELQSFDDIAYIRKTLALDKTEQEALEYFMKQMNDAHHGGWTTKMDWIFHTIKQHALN
PI3-kinase p110-alpha/p85-alpha, sequence (P27986 whole entry): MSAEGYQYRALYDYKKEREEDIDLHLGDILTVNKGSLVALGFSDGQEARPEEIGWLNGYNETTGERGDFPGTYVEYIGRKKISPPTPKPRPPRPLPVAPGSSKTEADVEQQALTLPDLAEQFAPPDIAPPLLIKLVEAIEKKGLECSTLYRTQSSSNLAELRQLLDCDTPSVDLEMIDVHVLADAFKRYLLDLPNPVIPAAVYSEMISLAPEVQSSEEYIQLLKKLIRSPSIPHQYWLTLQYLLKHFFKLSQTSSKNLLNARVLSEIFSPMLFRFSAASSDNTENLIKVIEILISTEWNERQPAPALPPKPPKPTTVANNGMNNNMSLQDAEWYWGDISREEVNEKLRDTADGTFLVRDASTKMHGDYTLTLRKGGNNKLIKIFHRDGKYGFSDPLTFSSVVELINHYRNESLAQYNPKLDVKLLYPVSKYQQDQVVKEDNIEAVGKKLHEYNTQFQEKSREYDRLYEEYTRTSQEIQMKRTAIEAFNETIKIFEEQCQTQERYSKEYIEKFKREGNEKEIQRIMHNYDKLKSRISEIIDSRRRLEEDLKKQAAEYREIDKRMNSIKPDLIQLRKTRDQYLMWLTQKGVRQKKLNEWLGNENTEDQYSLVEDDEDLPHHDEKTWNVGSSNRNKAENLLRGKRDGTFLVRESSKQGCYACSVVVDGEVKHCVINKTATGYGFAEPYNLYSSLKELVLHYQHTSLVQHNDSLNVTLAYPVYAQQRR
PI3-kinase p110-alpha/p85-alpha, sequence (P42336 whole entry): as the sequence (P42336 whole entry, canonical isoform) above
Voltage-gated inwardly rectifying potassium channel KCNH2, sequence (Q12809 whole entry, the tested form may be a part): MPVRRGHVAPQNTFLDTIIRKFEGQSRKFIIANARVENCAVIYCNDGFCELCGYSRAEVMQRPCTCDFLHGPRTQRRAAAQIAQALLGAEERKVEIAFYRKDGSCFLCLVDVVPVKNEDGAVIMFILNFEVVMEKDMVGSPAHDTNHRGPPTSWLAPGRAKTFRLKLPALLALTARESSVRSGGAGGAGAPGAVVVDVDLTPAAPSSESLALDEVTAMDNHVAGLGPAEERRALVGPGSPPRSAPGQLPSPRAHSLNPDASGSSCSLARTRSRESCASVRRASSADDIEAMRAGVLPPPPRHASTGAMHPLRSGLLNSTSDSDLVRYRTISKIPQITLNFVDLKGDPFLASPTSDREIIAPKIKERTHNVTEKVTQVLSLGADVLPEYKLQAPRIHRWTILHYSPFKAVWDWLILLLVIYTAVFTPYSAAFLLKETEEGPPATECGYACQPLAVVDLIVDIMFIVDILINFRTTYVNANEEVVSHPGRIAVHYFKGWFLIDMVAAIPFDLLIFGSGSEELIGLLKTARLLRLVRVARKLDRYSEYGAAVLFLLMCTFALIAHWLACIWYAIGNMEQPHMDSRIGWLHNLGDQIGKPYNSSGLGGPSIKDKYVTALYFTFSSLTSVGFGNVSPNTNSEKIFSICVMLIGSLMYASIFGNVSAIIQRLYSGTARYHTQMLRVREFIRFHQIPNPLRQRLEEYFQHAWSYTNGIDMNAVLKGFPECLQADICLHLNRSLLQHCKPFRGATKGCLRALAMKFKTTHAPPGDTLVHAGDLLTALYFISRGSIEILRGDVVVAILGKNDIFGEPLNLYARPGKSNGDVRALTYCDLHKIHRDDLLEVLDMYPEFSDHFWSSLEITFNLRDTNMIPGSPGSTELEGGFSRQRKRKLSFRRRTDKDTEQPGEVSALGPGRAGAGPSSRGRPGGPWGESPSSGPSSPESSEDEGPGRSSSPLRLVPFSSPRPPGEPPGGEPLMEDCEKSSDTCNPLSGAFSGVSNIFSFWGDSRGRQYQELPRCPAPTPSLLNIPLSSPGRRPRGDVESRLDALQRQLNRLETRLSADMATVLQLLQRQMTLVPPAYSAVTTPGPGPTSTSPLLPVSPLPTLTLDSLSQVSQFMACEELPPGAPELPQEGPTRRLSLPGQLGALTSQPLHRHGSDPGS

IC50 [1]: 9.2 nM | Ki [1]: 5.1 nM | IC50 [2]: 1800 nM | IC50 (U-87 MG): 2860 nM | IC50 (NCI-H460): 200 nM | IC50 (A549): 3840 nM | Papp A→B at 2 h, 2 µM [3]: 7.8 ×10⁻⁶ cm/s | efflux ratio at 2 h, 2 µM [4]: 1.08 | half-life at 1 µM [5]: 44.7 min | microsomal CLint at 1 µM [6]: 32.8 µL/min/mg | inhibition at 10 min, 10 µM (CYP1A2): 27.8% | half-life [7]: 119 min | Cmax [8]: 2570 ng/mL | microsomal CLint at 1 µM [9]: 24.8 µL/min/mg | half-life at 1 µM [10]: 58.3 min | inhibition [11]: 90% | inhibition [12]: 78% | remaining at 1 h, 1 µM [13]: 47.8%
Structure (SMILES): N#Cc1c(N2CCOCC2)sc(-c2nc[nH]n2)c1-c1ccc(NC(=O)Nc2ccccc2Cl)cc1
IC50 [14]: > 30000 nM
